Measurements taken from ChEMBL document CHEMBL5154910, “Preventing Influenza A Virus Infection by Mixed Inhibition of Neuraminidase and Hemagglutinin by Divalent Inhibitors” (J Med Chem, 2022).
Calls of active or inactive are those of the source. The calls are words filed in the database; no cut-off is given here.

Experiments:
[1] = Inhibition of Influenza A virus (A/Anascrecca/Spain/1460/2008(H7N9)) recombinant Neuraminidase using MUNANA as substrate incubated for 60 mins by fluorescence based assay
Procedure, shortened: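 Recombinant soluble tetrameric NA (N9 from A/Anascrecca/Spain/1460/2008 or N1 from A/Wisconsin/09/2013) was made in HEK293T cells and purified on Strep-Tactin. Compounds were serially diluted 1:2 in 50 mM Tris-HCl, 4 mM CaCl2, pH 6.0, with a fixed non-saturating amount of NA. MUNANA was added to 100 μM final, 37 °C for 60 min, then stopped with glycine/ethanol at pH 10.7. Fluorescence read at ex 340/em 490 nm; […].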

[2] = Inhibition of Influenza virus A/Netherlands/602/2009 Neuraminidase using MUNANA as substrate incubated for 60 mins by fluorescence based whole virus assay
Procedure, shortened: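 Whole Neth09H1N1 virus served as the NA source in place of recombinant protein. Compounds were serially diluted 1:2 in 50 mM Tris-HCl, 4 mM CaCl2, pH 6.0, with a fixed non-saturating amount of virus. MUNANA was added to 100 μM final, 37 °C for 60 min, then stopped with 0.1 M glycine, 25% ethanol, pH 10.7. Fluorescence read at ex 340/em 490 nm; IC50 determined.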

[3] = system: Influenza A virus; experiment: Antiviral activity against Influenza virus A/Netherlands/602/2009 assessed as inhibition of virus-LAMP1 binding at 10 uM by biolayer interferometry streptavidin sensor based assay; format: functional, organism-based
Procedure, shortened: (§1)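 Biolayer interferometry was run at 30 °C in PBS with Ca/Mg, shaking at 1000 rpm. Streptavidin sensors were loaded to saturation with biotinylated LAMP1 carrying increased α2,6-linked sialic acids, then dipped into Neth09H1N1 virus mixed with variable compound concentrations. […] Controls had no compound, or OC only.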

[4] = system: MDCK-II; experiment: Cytotoxicity against dog MDCK-II cells at 5 uM; format: toxicity, cell-based, Canis lupus familiaris
Procedure, shortened: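 MDCK-II monolayers were exposed to compound at the highest tested concentration of 5 μM in Opti-MEM at 37 °C, 5% CO2, for 4 days. Cytotoxicity was judged by microscopic inspection.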

[5] = system: Influenza A virus; experiment: Inhibition of Influenza virus A/Netherlands/602/2009 hemagglutinin assessed as reduction of virus-LAMP1 binding in presence of oseltamivir carboxylate by biolayer interferometry; procedure, shortened: as §1

SMILES | IC50 [1] [µM] | IC50 [2] [µM] | inhibition [3] | Activity [4] | inhibition [5]
CC[C@@H](CCCCc1cn([C@H]2[C@H](O)[C@@H](O)[C@H](n3cc(-c4ccc(-c5cn([C@@H]6O[C@H](CO)[C@@H](n7cc(CCCC[C@H](CC)O[C@@H]8OC(C(=O)O)=C[C@H](O)[C@H]8NC(C)=O)nn7)[C@H](O)[C@H]6O)nn5)cc4)nn3)O[C@@H]2CO)nn1)O[C@@H]1OC(C(=O)O)=C[C@H](O)[C@H]1NC(C)=O | 3.3 | 0.08 | Active | Non-Toxic | 
CC[C@@H](CCCCc1cn([C@H]2[C@H](OC(C)=O)[C@@H](OC(C)=O)[C@H](n3cc(CCCC[C@H](CC)O[C@@H]4OC(C(=O)O)=C[C@H](O)[C@H]4NC(C)=O)nn3)O[C@@H]2COC(C)=O)nn1)O[C@@H]1OC(C(=O)O)=C[C@H](O)[C@H]1NC(C)=O |  |  |  | Non-Toxic | 
C#CCCCC[C@@H](CC)O[C@@H]1OC(C(=O)O)=C[C@H](O)[C@H]1NC(C)=O | 28.2 |  |  |  | 
C#CCCC[C@H](CC)O[C@@H]1CC(C(=O)O)=C[C@H](O)[C@H]1NC(C)=O | 2.9 |  | Active | Non-Toxic | 
CC[C@@H](CCCCc1cn([C@H]2[C@H](O)[C@@H](O)[C@H](n3cc(-c4ccc(-c5cn([C@H]6[C@H](O)[C@@H](O)[C@H](n7cc(-c8ccc(-c9cn([C@@H]%10O[C@H](CO)[C@@H](n%11cc(CCCC[C@H](CC)O[C@@H]%12OC(C(=O)O)=C[C@H](O)[C@H]%12NC(C)=O)nn%11)[C@H](O)[C@H]%10O)nn9)cc8)nn7)O[C@@H]6CO)nn5)cc4)nn3)O[C@@H]2CO)nn1)O[C@@H]1OC(C(=O)O)=C[C@H](O)[C@H]1NC(C)=O |  |  | Active | Non-Toxic | Active
CCC(CC)O[C@@H]1C=C(C(=O)O)C[C@H](N)[C@H]1NC(C)=O [OSELTAMIVIR CARBOXYLATE] |  |  |  | Non-Toxic | 
CC[C@@H](CCCCc1cn([C@H]2[C@H](O)[C@@H](O)[C@H](n3cc(-c4ccc(-c5cn([C@@H]6O[C@H](CO)[C@@H](n7cc(-c8cc(O)c(-c9cn([C@@H]%10O[C@H](CO)[C@@H](n%11cc(-c%12ccc(-c%13cn([C@@H]%14O[C@H](CO)[C@@H](n%15cc(CCCC[C@H](CC)O[C@@H]%16OC(C(=O)O)=C[C@H](O)[C@H]%16NC(C)=O)nn%15)[C@H](O)[C@H]%14O)nn%13)cc%12)nn%11)[C@H](O)[C@H]%10O)nn9)cc8O)nn7)[C@H](O)[C@H]6O)nn5)cc4)nn3)O[C@@H]2CO)nn1)O[C@@H]1OC(C(=O)O)=C[C@H](N)[C@H]1NC(C)=O |  |  | Active | Non-Toxic | 
CC[C@@H](CCCCc1cn([C@H]2[C@H](OC(C)=O)[C@@H](OC(C)=O)[C@H](n3cc(CCCC[C@H](CC)O[C@@H]4OC(C(=O)O)=C[C@H](O)[C@H]4NC(C)=O)nn3)O[C@@H]2CO)nn1)O[C@@H]1OC(C(=O)O)=C[C@H](O)[C@H]1NC(C)=O | 5.2 | 1.5 |  | Non-Toxic | 
CCC(CC)O[C@@H]1OC(C(=O)O)=C[C@H](O)[C@H]1NC(C)=O | 0.47 |  |  |  | 
